Test results as given in ChEMBL document CHEMBL3098007, “Synthesis of 3-heteryl substituted pyrrolidine-2,5-diones via catalytic Michael reaction and evaluation of their inhibitory activity against InhA and Mycobacterium tuberculosis” (Eur J Med Chem, 2014).
In brackets after ≈: the same amount, converted by molar mass.

Test system: not listed separately
Assay: Cytotoxicity against human GM637 cells after 4 days by WST-1 assay
Format: cell-based
Conditions: GM637, 96 h
How it was run: (§1)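 Cells cultured in DMEM with 10% fetal calf serum. Seeded at 3000 cells/well, treated 24 h later with 9 concentrations from 100 nM to 100 µM, 8 replicates each. Viability read by WST-1 after 4 days of treatment. IC50 derived by curve fitting.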
Compound `O=C1CC(N2CCc3ccccc3C2)C(=O)N1Cc1ccccc1` (stereo not drawn) has an IC50 of over 100 µM.
In the case of `O=C1CC(c2c3c([N+](=O)[O-])cc([N+](=O)[O-])cc3c3ccccn23)C(=O)N1c1ccccc1` (stereo not drawn), the IC50 is reported as over 100 µM.
Work on `O=C1CC(N2CCc3ccccc3C2)C(=O)N1c1ccccc1` (stereo not drawn) yielded an IC50 of over 100 µM.
With `O=C1CC(n2ccnc2)C(=O)N1c1ccccc1` (stereo not drawn) the IC50 was over 100 µM.
Compound `O=C1CC(c2c(-c3ccccc3)cc3ccccn23)C(=O)N1c1ccccc1` (stereo not drawn) has an IC50 of over 100 µM.
In the case of `O=C1CC(N2CCN(C3c4ccccc4-c4ccccc43)CC2)C(=O)N1c1ccccc1` (stereo not drawn), the IC50 is reported as over 100 µM.
Compound `O=C1CC(Sc2nc[nH]n2)C(=O)N1c1ccccc1` (stereo not drawn) has an IC50 of 15 µM.

Test system: Mycobacterium tuberculosis
Assay: Antimicrobial activity against Mycobacterium tuberculosis H37Rv after 21 days by micro-broth dilution method
Format: functional
Conditions: 504 h
Compound `O=C1CC(N2CCc3ccccc3C2)C(=O)N1Cc1ccccc1` (stereo not drawn) has an MIC of 31.2 µM (≈ 10 µg/mL).
Compound `O=C1CC(N2CCN(C3c4ccccc4-c4ccccc43)CC2)C(=O)N1Cc1ccccc1` (stereo not drawn) has an MIC of 91.4 µM (≈ 40 µg/mL).
For `O=C1CC(c2c3c([N+](=O)[O-])cc([N+](=O)[O-])cc3c3ccccn23)C(=O)N1c1ccccc1` (stereo not drawn), the MIC was 46.5 µM (≈ 20 µg/mL).
`O=C1CC(N2CCc3ccccc3C2)C(=O)N1c1ccccc1` (stereo not drawn) gave an MIC of 8.2 µM (≈ 2.51 µg/mL).
`O=C1CC(n2ccnc2)C(=O)N1c1ccccc1` (stereo not drawn) showed an MIC of 82.9 µM (≈ 20 µg/mL).
`NNC(=O)c1ccncc1` [ISONIAZID] gave an MIC of 0.4 µM (≈ 0.0549 µg/mL).
`O=C(c1ccc2[nH]ccc2c1)N1CCN(C2c3ccccc3-c3ccccc32)CC1` showed an MIC of over 318 µM.
In the case of `COc1ccc(N2C(=O)CC(n3ccnc3)C2=O)cc1` (stereo not drawn), the MIC is reported as 55.3 µM (≈ 15 µg/mL).
Compound `Oc1cc(Cl)ccc1Oc1ccc(Cl)cc1Cl` [TRICLOSAN] has an MIC of 34.5 µM (≈ 9.99 µg/mL).
In the case of `COc1ccc(N2C(=O)CC(Sc3nnc[nH]3)C2=O)cc1` (stereo not drawn), the MIC is reported as 16.4 µM (≈ 4.99 µg/mL).
Work on `O=C1CC(c2c(-c3ccccc3)cc3ccccn23)C(=O)N1c1ccccc1` (stereo not drawn) yielded an MIC of 109 µM (≈ 40 µg/mL).
In the case of `O=C1CC(c2c(-c3ccccc3)cc3ccccn23)C(=O)N1Cc1ccccc1` (stereo not drawn), the MIC is reported as 52.6 µM (≈ 20 µg/mL).
`O=C1CC(N2CCN(C3c4ccccc4-c4ccccc43)CC2)C(=O)N1c1ccccc1` (stereo not drawn) gave an MIC of 94.4 µM (≈ 40 µg/mL).
For `O=C1CC(Sc2nc[nH]n2)C(=O)N1c1ccccc1` (stereo not drawn), the MIC was 18.2 µM (≈ 4.99 µg/mL).

Test system: HCT-116
Assay: Cytotoxicity against human HCT116 cells after 4 days by WST-1 assay
Format: cell-based
Conditions: HCT-116, 96 h
How it was run: as §1
For `O=C1CC(N2CCc3ccccc3C2)C(=O)N1Cc1ccccc1` (stereo not drawn), the IC50 was over 100 µM.
Work on `O=C1CC(c2c3c([N+](=O)[O-])cc([N+](=O)[O-])cc3c3ccccn23)C(=O)N1c1ccccc1` (stereo not drawn) yielded an IC50 of over 100 µM.
`O=C1CC(N2CCc3ccccc3C2)C(=O)N1c1ccccc1` (stereo not drawn) gave an IC50 of over 100 µM.
`O=C1CC(n2ccnc2)C(=O)N1c1ccccc1` (stereo not drawn) showed an IC50 of over 100 µM.
In the case of `O=C1CC(c2c(-c3ccccc3)cc3ccccn23)C(=O)N1c1ccccc1` (stereo not drawn), the IC50 is reported as over 100 µM.
`O=C1CC(N2CCN(C3c4ccccc4-c4ccccc43)CC2)C(=O)N1c1ccccc1` (stereo not drawn) gave an IC50 of over 100 µM.
In the case of `O=C1CC(Sc2nc[nH]n2)C(=O)N1c1ccccc1` (stereo not drawn), the IC50 is reported as 17 µM.
